Measurements taken from ChEMBL document CHEMBL1629527, “In vitro antifungal activities of bis(alkylpyridinium)alkane compounds against pathogenic yeasts and molds” (Antimicrob Agents Chemother, 2010).

How the values were obtained:
[1] = Antifungal activity against Exophiala jeanselmei 03-200268 after 48 to 72 hrs; type: functional
Procedure, shortened: (§1)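 CLSI M38-A2 broth microdilution for molds in RPMI 1640 with L-glutamine and no bicarbonate, buffered with 0.165 M MOPS to pH 7.0. Compounds were dissolved in water and tested at 0.175–87.5 μM final, 35°C, up to 7 days. MIC was read visually as 100% inhibition versus growth control. For MFC, clear wells were plated on SDA and the lowest concentration with no colonies taken. Each isolate was run in duplicate, two independent experiments.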

Exophiala spinifera [2] = experiment: Antifungal activity against Exophiala spinifera 03-200803 after 48 to 72 hrs; type: functional; procedure, shortened: as §1
Rhizopus arrhizus [3] = experiment: Antifungal activity against Rhizopus oryzae 05-203111 after 48 to 72 hrs; type: functional
Procedure, shortened: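 After the broth microdilution MIC read, suspension from every well without visible growth was plated onto Sabouraud dextrose agar and incubated at 35°C, up to 7 days for molds. MFC was taken as the lowest drug concentration with no colonies.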

Aspergillus terreus [4] = experiment: Antifungal activity against Aspergillus terreus 05-202844 after 48 to 72 hrs; type: functional
Procedure, shortened: (§2)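 MFC: after the MIC read, 30-μl aliquots from each well without visible growth were plated onto Sabouraud dextrose agar and incubated at 35°C. Reading was at 48–72 h for yeasts and up to 7 days for molds. MFC was the lowest concentration with no colonies.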

Lomentospora prolificans [5] = experiment: Antifungal activity against Scedosporium prolificans 05-203060 after 48 to 72 hrs; type: functional; procedure, shortened: as §1
Exophiala spinifera [6] = experiment: Antifungal activity against Exophiala spinifera 03-200803 after 24 to 72 hrs by broth microdilution method; type: functional
Procedure, shortened: (§3)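 Mold isolates subcultured on potato dextrose agar, then tested by CLSI M38-A2 broth microdilution in RPMI 1640 (L-glutamine, no bicarbonate) buffered to pH 7.0 with 0.165 M MOPS. Compounds were dissolved in water and tested at a final 0.175–87.5 μM. Plates were incubated at 35°C. MIC was read visually as the lowest concentration giving 100% inhibition versus the growth control. Each isolate was run in duplicate in two independent experiments.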

Fusarium solani = experiment: Antifungal activity against Fusarium solani 04-203102 after 24 to 72 hrs by broth microdilution method; type: functional; procedure, shortened: as §3
[7] = Antifungal activity against Paecilomyces lilacinus 05-200601 after 24 to 72 hrs by broth microdilution method; type: functional; conditions: Purpureocillium lilacinum; procedure, shortened: as §3
Rhizopus arrhizus [8] = experiment: Antifungal activity against Rhizopus oryzae 05-203111 after 24 to 72 hrs by broth microdilution method; type: functional; procedure, shortened: as §3
Candida parapsilosis [9] = experiment: Antifungal activity against Candida parapsilosis ATCC 22019 after 48 to 72 hrs; type: functional; conditions: Lodderomyces parapsilosis; procedure, shortened: as §2
Aspergillus fumigatus [10] = experiment: Antifungal activity against Aspergillus fumigatus 05-203114 after 24 to 72 hrs by broth microdilution method; type: functional
Procedure, shortened: (§4)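 Broth microdilution MIC per CLSI M27-A3 (yeasts) or M38-A2 (molds). RPMI 1640 with L-glutamine, without bicarbonate, buffered to pH 7.0 with 0.165 M MOPS. Final test range for the compounds was 0.175–87.5 μM. Incubation at 35°C with visual reading at 24–72 h. MIC was the lowest concentration giving 100% inhibition versus the growth control (azoles 50% or 100%, by organism). Each isolate was run in duplicate in two independent experiments.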

Aspergillus flavus [11] = experiment: Antifungal activity against Aspergillus flavus ATCC 204304 after 24 to 72 hrs by broth microdilution method; type: functional; procedure, shortened: as §4
Aspergillus flavus [12] = experiment: Antifungal activity against Aspergillus flavus 05-203758 after 24 to 72 hrs by broth microdilution method; type: functional; procedure, shortened: as §4
Aspergillus terreus [13] = experiment: Antifungal activity against Aspergillus terreus 05-202844 after 24 to 72 hrs by broth microdilution method; type: functional; procedure, shortened: as §4
Lomentospora prolificans [14] = experiment: Antifungal activity against Scedosporium prolificans 05-203060 after 24 to 72 hrs by broth microdilution method; type: functional; procedure, shortened: as §3
Scedosporium apiospermum = experiment: Antifungal activity against Scedosporium apiospermum 05-203100 after 24 to 72 hrs by broth microdilution method; type: functional; procedure, shortened: as §3
[15] = test system: Cunninghamella bertholletiae; experiment: Antifungal activity against Cunninghamella bertholletiae 99-12187 after 24 to 72 hrs by broth microdilution method; type: functional; procedure, shortened: as §4
Lichtheimia corymbifera = experiment: Antifungal activity against Absidia corymbifera 04-200170 after 24 to 72 hrs by broth microdilution method; type: functional; procedure, shortened: as §4
Aspergillus fumigatus [16] = experiment: Antifungal activity against Aspergillus fumigatus ATCC 204305 after 24 to 72 hrs by broth microdilution method; type: functional; procedure, shortened: as §4
[17] = test system: Cryptococcus gattii species complex; experiment: Antifungal activity against Cryptococcus gattii 05-200122 after 24 to 72 hrs by broth microdilution method; type: functional, Cryptococcus bacillisporus; procedure, shortened: as §4
Cryptococcus neoformans [18] = experiment: Antifungal activity against Cryptococcus neoformans 05-202523 after 24 to 72 hrs by broth microdilution method; type: functional; procedure, shortened: as §4
Cryptococcus neoformans [19] = experiment: Antifungal activity against Cryptococcus neoformans ATCC 90112 after 24 to 72 hrs by broth microdilution method; type: functional; procedure, shortened: as §4
Candida tropicalis = experiment: Antifungal activity against Candida tropicalis 04-202361 after 24 to 72 hrs by broth microdilution method; type: functional; procedure, shortened: as §4
Nakaseomyces glabratus [20] = experiment: Antifungal activity against Candida glabrata 04-202345 after 24 to 72 hrs by broth microdilution method; type: functional; procedure, shortened: as §4
Candida parapsilosis [21] = experiment: Antifungal activity against Candida parapsilosis 04-202398 after 24 to 72 hrs by broth microdilution method; type: functional; conditions: Lodderomyces parapsilosis; procedure, shortened: as §4
Pichia kudriavzevii [22] = experiment: Antifungal activity against Candida krusei ATCC 9258 after 24 to 72 hrs by broth microdilution method; type: functional; procedure, shortened: as §4
Pichia kudriavzevii [23] = experiment: Antifungal activity against Candida krusei 04-202328 after 24 to 72 hrs by broth microdilution method; type: functional; procedure, shortened: as §4
Candida parapsilosis [24] = experiment: Antifungal activity against Candida parapsilosis ATCC 22019 after 24 to 72 hrs by broth microdilution method; type: functional; conditions: Lodderomyces parapsilosis; procedure, shortened: as §4
Pichia kudriavzevii [25] = experiment: Antifungal activity against Candida krusei ATCC 6258 after 24 to 72 hrs by broth microdilution method; type: functional; procedure, shortened: as §4
Candida albicans [26] = experiment: Antifungal activity against Candida albicans ATCC 10231 after 24 to 72 hrs by broth microdilution method; type: functional; procedure, shortened: as §4
Candida albicans [27] = experiment: Antifungal activity against Candida albicans ATCC 90028 after 24 to 72 hrs by broth microdilution method; type: functional; procedure, shortened: as §4
[28] = Antifungal activity against Exophiala jeanselmei 03-200268 after 24 to 72 hrs by broth microdilution method; type: functional; procedure, shortened: as §4
Cryptococcus neoformans [29] = experiment: Antifungal activity against Cryptococcus neoformans 05-202523 after 48 to 72 hrs; type: functional; procedure, shortened: as §2
Candida albicans [30] = experiment: Antifungal activity against Candida albicans ATCC 90028 after 48 to 72 hrs; type: functional; procedure, shortened: as §2
Pichia kudriavzevii [31] = experiment: Antifungal activity against Candida krusei […] after 48 to 72 hrs; type: functional; procedure, shortened: as §2
Pichia kudriavzevii [32] = experiment: Antifungal activity against Candida krusei 04-202328 after 48 to 72 hrs; type: functional
Procedure, shortened: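 CLSI M27-A3 broth microdilution for yeasts in RPMI 1640 with L-glutamine and no bicarbonate, buffered with 0.165 M MOPS to pH 7.0. Compounds were dissolved in water and tested at 0.175–87.5 μM final, 35°C. MIC was read visually at 24–72 h as 100% inhibition versus growth control. For MFC, 30 μl from clear wells went onto SDA at 35°C for 48–72 h, reading the lowest concentration without colonies. Duplicates, two independent runs.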

Nakaseomyces glabratus [33] = experiment: Antifungal activity against Candida glabrata 04-202345 after 48 to 72 hrs; type: functional; procedure, shortened: as §2

CCCCCc1cccc[n+]1CCCCCCCCCCCC[n+]1ccccc1CCCCC.[Cl-].[Cl-]
MFC [1]: 2.96 mg/L | MFC (Exophiala spinifera [2]): 0.74 mg/L | MFC (Rhizopus arrhizus [3]): 5.9 mg/L | MFC (Aspergillus terreus [4]): 1.48 mg/L | MFC (Lomentospora prolificans [5]): 5.9 mg/L | MIC (Exophiala spinifera [6]): 0.37 mg/L | MIC (Fusarium solani): 23.7 mg/L | MIC [7]: > 47.3 mg/L | MIC (Rhizopus arrhizus [8]): 2.96 mg/L | MFC (Candida parapsilosis [9]): 1.48 mg/L | MIC (Aspergillus fumigatus [10]): > 47.3 mg/L | MIC (Aspergillus flavus [11]): > 47.3 mg/L | MIC (Aspergillus flavus [12]): > 47.3 mg/L | MIC (Aspergillus terreus [13]): 0.74 mg/L | MIC (Lomentospora prolificans [14]): 1.48 mg/L | MIC (Scedosporium apiospermum): 1.48 mg/L | MIC [15]: 47.3 mg/L | MIC (Lichtheimia corymbifera): > 47.3 mg/L | MIC (Aspergillus fumigatus [16]): > 47.3 mg/L | MIC [17]: 1.48 mg/L | MIC (Cryptococcus neoformans [18]): 47.3 mg/L | MIC (Cryptococcus neoformans [19]): 5.9 mg/L | MIC (Candida tropicalis): 0.74 mg/L | MIC (Nakaseomyces glabratus [20]): 0.37 mg/L | MIC (Candida parapsilosis [21]): 47.3 mg/L | MIC (Pichia kudriavzevii [22]): 23.7 mg/L | MIC (Pichia kudriavzevii [23]): 23.7 mg/L | MIC (Candida parapsilosis [24]): 0.74 mg/L | MIC (Pichia kudriavzevii [25]): 23.7 mg/L | MIC (Candida albicans [26]): 1.48 mg/L | MIC (Candida albicans [27]): 1.48 mg/L | MIC [28]: 0.74 mg/L

CC(C)CCc1cc[n+](CCCCCCCCCCCC[n+]2ccc(CCC(C)C)cc2)cc1.[Cl-].[Cl-]
MFC (Rhizopus arrhizus [3]): 23.7 mg/L | MFC (Cryptococcus neoformans [29]): 47.3 mg/L | MFC (Aspergillus terreus [4]): 5.9 mg/L | MIC (Exophiala spinifera [6]): 1.48 mg/L | MIC (Fusarium solani): 47.3 mg/L | MIC [7]: > 47.3 mg/L | MIC (Rhizopus arrhizus [8]): 5.9 mg/L | MFC (Candida albicans [30]): 5.9 mg/L | MFC (Pichia kudriavzevii [31]): 23.7 mg/L | MFC (Pichia kudriavzevii [32]): 47.3 mg/L | MFC (Candida parapsilosis [9]): 2.96 mg/L | MIC (Aspergillus fumigatus [10]): > 47.3 mg/L | MIC (Aspergillus flavus [11]): > 47.3 mg/L | MIC (Aspergillus flavus [12]): > 47.3 mg/L | MIC (Aspergillus terreus [13]): 2.96 mg/L | MIC (Lomentospora prolificans [14]): 2.96 mg/L | MIC (Scedosporium apiospermum): 11.8 mg/L | MIC [15]: > 47.3 mg/L | MIC (Lichtheimia corymbifera): > 47.3 mg/L | MIC (Aspergillus fumigatus [16]): > 47.3 mg/L | MIC [17]: 1.48 mg/L | MIC (Cryptococcus neoformans [18]): 11.8 mg/L | MIC (Cryptococcus neoformans [19]): 2.96 mg/L | MIC (Candida tropicalis): 2.96 mg/L | MIC (Nakaseomyces glabratus [20]): 1.48 mg/L | MIC (Candida parapsilosis [21]): > 47.3 mg/L | MIC (Pichia kudriavzevii [22]): 11.8 mg/L | MIC (Pichia kudriavzevii [23]): 23.7 mg/L | MIC (Candida parapsilosis [24]): 1.48 mg/L | MIC (Pichia kudriavzevii [25]): 23.7 mg/L | MIC (Candida albicans [26]): 2.96 mg/L | MIC (Candida albicans [27]): 2.96 mg/L | MFC (Nakaseomyces glabratus [33]): 5.9 mg/L | MIC [28]: 2.96 mg/L
